The text below walks through data of paper PMC8752533 (European Journal of Drug Metabolism and Pharmacokinetics, 2021).

A word on the AUC(0-t): it is exposure summed from dosing to a finite time, without extrapolation to infinity. Read a low AUC(0-t) as less exposure. Usually Cmax stands for the peak of the concentration-time curve. Broadly, the AUC(0-inf) is total exposure, with the tail of the curve extrapolated. Usually half-life stands for how long it takes for the measured level to halve. The low end stands for fast loss, the high end for slow loss.

Series [1] deals with CYP3A4. The settings on record: human liver microsomes; CYP3A4 inhibitor ketoconazole.
The next series has as its target CYP3A5 (Homo sapiens, UniProt P20815). Briefly: Metabolism of BI 425809 by recombinant CYP isoforms. It counts as in vitro ADME.
For series [2] the following is noted: doses up to 75 mg in healthy volunteers; cited from earlier work.
A short description of series [3]: Phase I DDI study with itraconazole: plasma pharmacokinetics of BI 425809. Format: in vivo, human (healthy male volunteers). The settings on record: for AUC(0-inf): AUC0-∞.
In a further series the test system is human liver microsomes. The experiment in a line: Turnover of BI 425809 in human liver microsomes. It counts as in vitro ADME. The settings on record: BI 425809 0.2, 2, 10 μM; up to 60 min.
For series [4], the system named is cerebrospinal fluid glycine levels. The settings on record: multiple oral administrations, doses as low as 10 mg, dose-dependent; cited from earlier work.
Series [5] is described as follows: Analyte stability in human plasma samples containing tripotassium EDTA. Format: physicochemical. The settings on record: human plasma with tripotassium EDTA, -20 °C.
Series [6] is described as follows: Phase I DDI study with itraconazole: safety and tolerability. Format: in vivo, human (healthy male volunteers). Particulars: for Treatment-related AEs / Participants with any AE / Gastrointestinal disorders / General disorders and administration site conditions / Infections and infestations / Musculoskeletal and connective tissue disorders / Nervous system disorders / Vascular disorders: DDI + itraconazole study; for Participants with any AE: 16 participants per treatment; for Gastrointestinal disorders / General disorders and administration site conditions / Infections and infestations / Musculoskeletal and connective tissue disorders / Nervous system disorders / Vascular disorders: system organ class. Put shortly:
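Healthy males aged 18–50, BMI 18.5–29.9, received a single oral 25 mg test compound dose alone in period 1. In period 2 the same dose was given on day 4 of oral itraconazole, 200 mg QD on days 2–10. Washout was ≥16 days. Dosing followed a standardised breakfast, with 240 ml water. Safety was scored as frequency n (%) of AEs by system organ class, including physical exam findings, alongside labs, vital signs and 12-lead ECG.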

A short description of series [7]: Phase I DDI study with rifampicin: safety and tolerability. It counts as in vivo, human (healthy male volunteers). The settings on record: for Participants with any AE: 16 participants per treatment.
Another series deals with CYP3A. The experiment in a line: BI 425809 metabolism by human hepatocytes. Format: in vitro ADME. Particulars: erythromycin 30 µM, all BI 425809 concentrations evaluated.
Series [8] is described as follows: Phase I DDI study with rifampicin: plasma pharmacokinetics of BI 425809. Format: in vivo, human (healthy male volunteers). Particulars: for AUC(0-inf): AUC0-∞.
Series [9] deals with CYP3A4 (Homo sapiens, UniProt P08684). Format: in vitro ADME. The settings on record: rCYP3A4, NADPH, up to 60 min.
[10] abbreviates: BI 425809 + itraconazole relative to BI 425809 alone.
Where [11] appears, read: male, human, plasma, oral, 25 mg.
Where [12] appears, read: male, human, plasma, oral, 25 mg, gMean, BI 425809 25 mg alone, N = 16.
Where [13] appears, read: DDI + rifampicin study, system organ class.
The mark [14] stands for this setting: BI 425809 + rifampicin relative to BI 425809 alone.

The structures appear in SMILES notation. Several values for one entry are separate records, joined by “and”; a condition that tells them apart may be missing. Equal values may be shown once. Read-outs that look alike come from different tables or passages of the source.

CYP3A5, sequence (P20815 whole entry, canonical isoform): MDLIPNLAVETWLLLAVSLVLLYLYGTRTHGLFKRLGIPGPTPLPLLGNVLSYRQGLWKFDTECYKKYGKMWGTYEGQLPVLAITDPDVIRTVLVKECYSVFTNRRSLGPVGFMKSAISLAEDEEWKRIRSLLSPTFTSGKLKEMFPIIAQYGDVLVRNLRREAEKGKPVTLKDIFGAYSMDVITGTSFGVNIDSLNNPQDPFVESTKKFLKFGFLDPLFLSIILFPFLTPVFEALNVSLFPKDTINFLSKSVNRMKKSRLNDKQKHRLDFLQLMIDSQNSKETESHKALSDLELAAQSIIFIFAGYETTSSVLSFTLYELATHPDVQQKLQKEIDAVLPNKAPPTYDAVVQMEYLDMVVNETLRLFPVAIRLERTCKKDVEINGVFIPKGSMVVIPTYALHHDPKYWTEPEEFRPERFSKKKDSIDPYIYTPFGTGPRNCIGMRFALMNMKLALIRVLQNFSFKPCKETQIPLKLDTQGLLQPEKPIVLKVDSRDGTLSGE
CYP3A4 (Homo sapiens, UniProt P08684), sequence (P08684 whole entry): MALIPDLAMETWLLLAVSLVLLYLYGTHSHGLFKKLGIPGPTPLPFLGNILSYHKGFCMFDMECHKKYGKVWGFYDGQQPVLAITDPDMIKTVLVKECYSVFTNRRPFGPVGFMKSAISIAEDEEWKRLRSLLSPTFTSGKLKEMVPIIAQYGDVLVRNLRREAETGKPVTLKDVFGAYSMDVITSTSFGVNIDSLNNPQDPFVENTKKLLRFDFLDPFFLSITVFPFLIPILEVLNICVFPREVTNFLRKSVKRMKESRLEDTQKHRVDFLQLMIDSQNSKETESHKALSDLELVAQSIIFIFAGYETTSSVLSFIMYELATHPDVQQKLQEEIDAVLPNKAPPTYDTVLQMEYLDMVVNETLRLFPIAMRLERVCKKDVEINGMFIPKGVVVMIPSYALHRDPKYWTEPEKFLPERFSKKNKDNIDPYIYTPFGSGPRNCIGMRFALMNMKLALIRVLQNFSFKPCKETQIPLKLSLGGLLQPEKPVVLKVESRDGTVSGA

With `CC(=O)N1CCN(c2ccc(OCC3COC(Cn4ccnc4)(c4ccc(Cl)cc4Cl)O3)cc2)CC1` (stereo not shown) [ketoconazole], the “inhibition of formation of BI 425809 metabolites M530 and M544” value in the series on CYP3A4 [1] is listed as “completely inhibited”.
In the case of `C[C@@H](Oc1ccc(S(C)(=O)=O)cc1C(=O)N1C[C@@H]2C[C@]2(c2cc(C(F)(F)F)on2)C1)C(F)(F)F` [BI 425809], the “% In vitro CYP contribution, Depletion” value on CYP3A5 (CYP3A5, depletion of BI 425809) was about 4%. The “depletion of BI 425809” value on CYP3A5 (rCYP3A5, NADPH, up to 60 min) is reported as over 15%; on CYP3A4 [9], over 15%. Further, the tolerability entry in series [2] was “generally well tolerated”; in series [6] (both DDI studies (itraconazole and rifampicin), 25 mg single oral dose), “well tolerated”. Besides, the “CL/F, gMean” value in series [3] (BI 425809 25 mg + itraconazole, N = 15) worked out at 12.4 mL/min; in series [3] (BI 425809 25 mg alone, N = 16), 73.3 mL/min; in series [8] (BI 425809 25 mg alone, N = 16), 94.6 mL/min. Also, the “t1/2, gMean” value in series [3] (BI 425809 25 mg alone, N = 16) is 45.5 h. Moreover, the “AUC0-167, adjusted gMean ratio T/R (90% CI)” value in [3] (setting [10]) was 265.3% and 265.3 (240.9‒292.2) %. In addition, the “AUC0-∞, adjusted gMean ratio T/R (90% CI)” value in series [3] (setting [10]) is 597.0% and 597.0 (514.2‒693.0) %; in series [8] (setting [14]) it was 9.8 (8.8–11.0) %. In addition, the “Cmax, adjusted gMean ratio T/R (90% CI)” value was 116.1% and 116.1 (108.0‒124.7) % in series [3] (setting [10]); 37.4% and 37.4 (33.0‒43.5) % in series [8] (setting [14]). Further, the “extrapolated area of AUC0-∞” value in series [3] (BI 425809 under itraconazole treatment) is 56%. Also, the AUC(0-t) in series [3] (setting [11]) worked out at 10.2 µM·h; in series [3] (male, human, plasma, po, 25 mg), 10.2 µM·h; in [8] (setting [11]), 8.22 µM·h; in series [8] (male, human, plasma, po, 25 mg), 8.22 µM·h. Also, the Cmax worked out at 316 nM in [3] (setting [11]); 367 nM in [3] (read-out: Cmax, adjusted gMean, BI 425809 + itraconazole (T), inferential analysis); 218 nM in series [8] (read-out: Cmax, adjusted gMean, BI 425809 alone (R), inferential analysis); 218 nM in series [8] (read-out: Cmax, gMean, BI 425809 25 mg alone, N = 16). In addition, the AUC(0-inf) in [3] (male, human, plasma, oral, 25 mg, adjusted gMean, BI 425809 alone (R), inferential analysis) was 11.1 µM·h; in series [3] (setting [12]), 11.1 µM·h; in series [3] (male, human, plasma, oral, adjusted gMean, BI 425809 + itraconazole (T), inferential analysis), 66.2 µM·h; in series [3] (male, human, plasma, oral, gMean, BI 425809 25 mg + itraconazole, N = 15) it was 65.3 µM·h; in [8] (setting [12]), 8.6 µM·h; in series [8] (male, human, plasma, oral, adjusted gMean, BI 425809 + rifampicin (T), inferential analysis) it was 0.846 µM·h. Moreover, in series [8] (male, human, plasma, oral, gMean, BI 425809 25 mg + rifampicin, N = 15), the total exposure AUC(0-inf) amounted to 0.837 µM·h. Besides, in series [3] (with itraconazole versus alone), the “increase in Cmax” value is about 16%. In addition, the “turnover of BI 425809 in human liver microsomes” value in the series on human liver microsomes is “No detectable turnover”. Also, in series [4], the “mean increase in cerebrospinal fluid glycine levels” value was 50%. For the same compound, the “period of demonstrated analyte stability” value in series [5] is recorded as 381 days. Further, the “Treatment-related AEs” value in series [6] and in series [7] (DDI + rifampicin study) was 0 (0) n (%) each time. Moreover, the “Participants with any AE” value in series [6] is 6 (37.5) n (%); in series [7] (DDI + rifampicin study), 2 (12.5) n (%). Besides, the Gastrointestinal disorders in [6] and in [7] (setting [13]) was 0 n (%) each time. Further, the “General disorders and administration site conditions” value is reported as 1 (6.3) n (%) in series [6] and 0 n (%) in series [7] (setting [13]). The Infections and infestations in series [6] is given as 3 (18.8) n (%). Further, the “Musculoskeletal and connective tissue disorders” value in [6] is 1 (6.3) n (%). In addition, the Nervous system disorders in series [6] and in series [7] (setting [13]) was 1 (6.3) n (%) each time. Besides, the Vascular disorders in series [6] is 1 (6.3) n (%). Besides, the “participants who reported ≥ 1 AE” value in series [6] (DDI with itraconazole) came to 37.5%; in [7] (DDI with rifampicin), 12.5%. In addition, the “Participants with Severe AE” value in [7] (DDI + rifampicin study) is listed as 0 (0) n (%). In addition, in [7] (setting [13]), the “Renal and urinary disorders” value was 0 n (%). In series [7] (setting [13]), the “Respiratory, thoracic and mediastinal disorders” value was 1 (6.3) n (%). Besides, in series [7] (setting [13]), the “Skin and subcutaneous tissue disorders” value was 0 n (%). For the same compound, the “inhibition of depletion of BI 425809 by erythromycin” value with CYP3A was 92.1–100% and > 90%. Besides, in [8] (setting [14]), the “AUC0-168, adjusted gMean ratio T/R (90% CI)” value is 10.3% and 10.3 (9.3‒11.3) %. Moreover, the “AUC0-∞, adjusted gMean” value in [8] (BI 425809 alone (R), inferential analysis) was determined as 8.596 µM·h. In addition, the AUC0-168 ratio in series [8] (BI 425809 co-administered with rifampicin relative to BI 425809 alone) is reported as 0.10. The same compound gave a half-life in [8] (setting [11]) of 33.4 h.
For the compound `CO[C@H]1/C=C/O[C@@]2(C)Oc3c(C)c(O)c4c(O)c(c(/C=N/N5CCN(C)CC5)c(O)c4c3C2=O)NC(=O)/C(C)=C\C=C\[C@H](C)[C@H](O)[C@@H](C)[C@@H](O)[C@@H](C)[C@H](OC(C)=O)[C@@H]1C` [Rifampicin, rifampicin, reference compound], in series [7] (DDI + rifampicin study), the “Participants with Severe AE” value is on record as 0 (0) n (%), the “Treatment-related AEs” value is 16 (100) n (%) and the “Participants with any AE” value is listed as 16 (100) n (%). In addition, in series [7] (setting [13]), the Gastrointestinal disorders is 0 n (%); the “General disorders and administration site conditions” value is listed as 1 (6.3) n (%); the “Renal and urinary disorders” value was 16 (100) n (%); the “Respiratory, thoracic and mediastinal disorders” value was 0 n (%). For the same compound, in series [7] (setting [13]), the “Skin and subcutaneous tissue disorders” value was 1 (6.3) n (%). In series [7] (DDI with rifampicin), the “participants who reported ≥ 1 AE” value was 100% and the “participants with AE considered as drug-related by the investigator” value was determined as 100%.
As to `CCC(C)n1ncn(-c2ccc(N3CCN(c4ccc(OCC5COC(Cn6cncn6)(c6ccc(Cl)cc6Cl)O5)cc4)CC3)cc2)c1=O` (stereo not shown) [Itraconazole, itraconazole, reference compound], in [6], the “Treatment-related AEs” value is reported as 1 (6.3) n (%); the “Participants with any AE” value is on record as 4 (25.0) n (%); the Gastrointestinal disorders was 1 (6.3) n (%); the “General disorders and administration site conditions” value is reported as 0 n (%). For the same compound, in [6], the Infections and infestations is 2 (12.5) n (%); the “Musculoskeletal and connective tissue disorders” value is reported as 1 (6.3) n (%); the Nervous system disorders was 0 n (%); the Vascular disorders is listed as 0 n (%). Also, in series [6] (DDI with itraconazole), the “participants who reported ≥ 1 AE” value is 25% and the “participants with AE considered as drug-related by the investigator” value was found to be 6.3%.
